Results taken from ChEMBL document CHEMBL1165965, “Synthesis and structure-activity relationships of 1,2,3,4-tetrahydropyrido[2,3-b]pyrazines as potent and selective inhibitors of the anaplastic lymphoma kinase” (Bioorg Med Chem, 2010).

Tests used:
[1] = target: T1, Ephrin type-B receptor 3 (Homo sapiens) (UniProt P54753); test: Inhibition of EPHB3 at 1 uM
T1 sequence (whole entry): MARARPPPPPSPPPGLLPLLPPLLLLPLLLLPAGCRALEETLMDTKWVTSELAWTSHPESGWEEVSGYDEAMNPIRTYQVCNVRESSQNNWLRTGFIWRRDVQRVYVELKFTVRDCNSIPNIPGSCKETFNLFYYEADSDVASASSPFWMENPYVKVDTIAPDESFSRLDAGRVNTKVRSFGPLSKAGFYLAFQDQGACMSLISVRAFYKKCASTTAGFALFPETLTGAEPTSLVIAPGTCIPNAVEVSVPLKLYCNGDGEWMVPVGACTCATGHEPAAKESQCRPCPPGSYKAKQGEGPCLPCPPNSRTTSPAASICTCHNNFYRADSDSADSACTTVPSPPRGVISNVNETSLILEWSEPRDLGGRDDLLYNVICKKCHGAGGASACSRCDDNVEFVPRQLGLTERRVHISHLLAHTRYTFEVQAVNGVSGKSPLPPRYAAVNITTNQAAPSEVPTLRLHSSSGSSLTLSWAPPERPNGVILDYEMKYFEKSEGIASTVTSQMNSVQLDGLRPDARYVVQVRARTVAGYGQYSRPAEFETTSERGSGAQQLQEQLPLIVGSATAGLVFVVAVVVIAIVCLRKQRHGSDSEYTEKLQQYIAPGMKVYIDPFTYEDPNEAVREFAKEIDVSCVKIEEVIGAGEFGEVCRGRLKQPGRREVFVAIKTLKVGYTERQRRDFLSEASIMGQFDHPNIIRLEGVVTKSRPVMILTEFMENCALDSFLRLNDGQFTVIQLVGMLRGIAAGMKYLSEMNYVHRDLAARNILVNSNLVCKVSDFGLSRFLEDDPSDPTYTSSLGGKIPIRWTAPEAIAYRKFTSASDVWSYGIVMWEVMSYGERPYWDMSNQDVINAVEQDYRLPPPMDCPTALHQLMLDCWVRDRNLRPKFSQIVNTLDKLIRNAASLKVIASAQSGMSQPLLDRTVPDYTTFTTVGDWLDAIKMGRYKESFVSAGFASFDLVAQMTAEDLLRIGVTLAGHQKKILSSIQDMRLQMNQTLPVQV
Summary of the method: (§1)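 Single-concentration screen using Ambit Bioscience KINOMEscan technology across a panel of 250–400 kinases. Per-kinase inhibition from this screen was summarized as S(90), the fraction of kinases inhibited by more than 90%.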

[2] = target: Tyrosine-protein kinase BTK (Homo sapiens) (UniProt Q06187); test: Inhibition of BTK at 1 uM
Chain of Tyrosine-protein kinase BTK (Homo sapiens) (Q06187 whole entry): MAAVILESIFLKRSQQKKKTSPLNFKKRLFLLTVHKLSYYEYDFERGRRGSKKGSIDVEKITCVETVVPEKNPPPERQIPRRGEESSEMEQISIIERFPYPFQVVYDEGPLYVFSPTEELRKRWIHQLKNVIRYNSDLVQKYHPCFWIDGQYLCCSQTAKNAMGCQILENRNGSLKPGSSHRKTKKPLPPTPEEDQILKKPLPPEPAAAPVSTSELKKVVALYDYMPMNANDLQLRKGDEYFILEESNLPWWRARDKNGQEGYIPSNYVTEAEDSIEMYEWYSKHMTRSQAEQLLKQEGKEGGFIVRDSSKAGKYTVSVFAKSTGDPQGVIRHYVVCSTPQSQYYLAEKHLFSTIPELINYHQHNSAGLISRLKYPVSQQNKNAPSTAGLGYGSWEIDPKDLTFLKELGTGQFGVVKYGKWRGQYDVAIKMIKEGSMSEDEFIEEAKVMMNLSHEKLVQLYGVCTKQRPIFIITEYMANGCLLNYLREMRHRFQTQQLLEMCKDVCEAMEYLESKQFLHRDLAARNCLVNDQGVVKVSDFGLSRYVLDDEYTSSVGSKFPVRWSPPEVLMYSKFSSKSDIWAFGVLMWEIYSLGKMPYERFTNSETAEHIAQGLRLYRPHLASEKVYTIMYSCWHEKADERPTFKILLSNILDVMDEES
Summary of the method: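 Ambit KINOMEscan screen at a single concentration across a 250–400 kinase panel, recorded as percent inhibition. Selectivity was expressed as S(90), the fraction of kinases inhibited >90%.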

[3] = target: Phosphorylase b kinase gamma catalytic chain, skeletal muscle/heart isoform (Homo sapiens) (UniProt Q16816); test: Inhibition of PHKG1 at 1 uM
Chain of Phosphorylase b kinase gamma catalytic chain, skeletal muscle/heart isoform (Homo sapiens) (Q16816 whole entry, looked up, canonical isoform): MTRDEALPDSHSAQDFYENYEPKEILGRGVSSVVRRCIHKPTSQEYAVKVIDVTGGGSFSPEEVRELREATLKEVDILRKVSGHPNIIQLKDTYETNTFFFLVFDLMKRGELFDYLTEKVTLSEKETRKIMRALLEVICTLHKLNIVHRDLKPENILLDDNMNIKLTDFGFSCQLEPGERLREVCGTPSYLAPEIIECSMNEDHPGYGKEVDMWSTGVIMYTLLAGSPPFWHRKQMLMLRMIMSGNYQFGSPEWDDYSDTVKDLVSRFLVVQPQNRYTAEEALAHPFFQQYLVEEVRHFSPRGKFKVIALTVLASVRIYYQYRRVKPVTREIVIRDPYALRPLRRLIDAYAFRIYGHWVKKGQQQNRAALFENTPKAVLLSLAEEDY

[4] = target: T2, Ephrin type-B receptor 2 (Homo sapiens) (UniProt P29323); test: Inhibition of EPHB2 at 1 uM; summary of the method: as §1
T2 sequence (whole entry): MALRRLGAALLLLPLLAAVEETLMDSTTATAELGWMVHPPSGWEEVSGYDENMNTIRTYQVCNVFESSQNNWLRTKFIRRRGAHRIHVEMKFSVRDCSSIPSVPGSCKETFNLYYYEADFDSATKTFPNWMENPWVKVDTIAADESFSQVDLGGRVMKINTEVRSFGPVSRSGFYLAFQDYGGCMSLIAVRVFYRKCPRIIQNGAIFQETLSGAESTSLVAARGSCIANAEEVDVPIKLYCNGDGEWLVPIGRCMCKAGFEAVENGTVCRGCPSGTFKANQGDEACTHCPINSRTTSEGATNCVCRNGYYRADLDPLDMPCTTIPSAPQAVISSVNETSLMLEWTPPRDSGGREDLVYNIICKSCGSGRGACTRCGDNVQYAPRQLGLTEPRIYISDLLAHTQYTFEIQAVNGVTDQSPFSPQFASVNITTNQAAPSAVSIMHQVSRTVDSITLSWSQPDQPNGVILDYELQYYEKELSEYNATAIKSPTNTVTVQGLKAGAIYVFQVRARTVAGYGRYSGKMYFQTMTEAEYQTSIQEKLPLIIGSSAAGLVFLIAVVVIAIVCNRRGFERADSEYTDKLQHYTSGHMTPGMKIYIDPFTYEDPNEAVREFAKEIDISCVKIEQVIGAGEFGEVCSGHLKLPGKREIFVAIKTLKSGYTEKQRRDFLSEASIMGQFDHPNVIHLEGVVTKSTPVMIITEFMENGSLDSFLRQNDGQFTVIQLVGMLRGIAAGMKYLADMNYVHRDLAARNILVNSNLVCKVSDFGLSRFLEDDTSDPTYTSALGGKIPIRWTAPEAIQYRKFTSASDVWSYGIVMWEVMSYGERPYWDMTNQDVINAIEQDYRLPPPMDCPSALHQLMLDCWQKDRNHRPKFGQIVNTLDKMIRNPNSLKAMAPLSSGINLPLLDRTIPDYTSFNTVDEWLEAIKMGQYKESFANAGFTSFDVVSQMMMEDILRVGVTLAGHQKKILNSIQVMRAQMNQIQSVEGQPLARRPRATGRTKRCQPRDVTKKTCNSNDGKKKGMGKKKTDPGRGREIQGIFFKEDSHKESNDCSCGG

[5] = target: Mitogen-activated protein kinase 6 (Homo sapiens) (UniProt Q16659); test: Inhibition of ERK3 at 1 uM
Chain of Mitogen-activated protein kinase 6 (Homo sapiens) (Q16659 whole entry): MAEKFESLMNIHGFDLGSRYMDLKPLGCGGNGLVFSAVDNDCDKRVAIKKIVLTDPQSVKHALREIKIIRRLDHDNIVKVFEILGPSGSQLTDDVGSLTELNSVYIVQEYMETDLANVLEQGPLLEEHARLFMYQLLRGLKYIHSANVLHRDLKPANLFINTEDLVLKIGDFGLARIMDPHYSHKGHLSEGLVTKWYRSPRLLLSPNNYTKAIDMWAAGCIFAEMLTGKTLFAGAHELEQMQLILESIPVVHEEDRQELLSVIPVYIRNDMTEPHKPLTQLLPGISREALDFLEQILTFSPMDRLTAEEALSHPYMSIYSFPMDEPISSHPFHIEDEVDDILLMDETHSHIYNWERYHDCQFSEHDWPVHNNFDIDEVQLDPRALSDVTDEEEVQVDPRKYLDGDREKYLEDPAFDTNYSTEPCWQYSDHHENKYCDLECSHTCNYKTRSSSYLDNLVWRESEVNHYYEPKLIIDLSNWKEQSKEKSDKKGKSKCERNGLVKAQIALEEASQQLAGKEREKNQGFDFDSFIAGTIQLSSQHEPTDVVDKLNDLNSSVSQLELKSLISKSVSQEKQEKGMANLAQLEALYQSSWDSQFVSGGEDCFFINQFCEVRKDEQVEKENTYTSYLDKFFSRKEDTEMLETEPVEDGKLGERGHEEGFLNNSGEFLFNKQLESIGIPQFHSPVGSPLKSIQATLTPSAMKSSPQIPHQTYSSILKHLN

[6] = target: Receptor-type tyrosine-protein kinase FLT3 (Homo sapiens) (UniProt P36888); test: Inhibition of FLT3 at 1 uM
Chain of Receptor-type tyrosine-protein kinase FLT3 (Homo sapiens) (P36888 whole entry): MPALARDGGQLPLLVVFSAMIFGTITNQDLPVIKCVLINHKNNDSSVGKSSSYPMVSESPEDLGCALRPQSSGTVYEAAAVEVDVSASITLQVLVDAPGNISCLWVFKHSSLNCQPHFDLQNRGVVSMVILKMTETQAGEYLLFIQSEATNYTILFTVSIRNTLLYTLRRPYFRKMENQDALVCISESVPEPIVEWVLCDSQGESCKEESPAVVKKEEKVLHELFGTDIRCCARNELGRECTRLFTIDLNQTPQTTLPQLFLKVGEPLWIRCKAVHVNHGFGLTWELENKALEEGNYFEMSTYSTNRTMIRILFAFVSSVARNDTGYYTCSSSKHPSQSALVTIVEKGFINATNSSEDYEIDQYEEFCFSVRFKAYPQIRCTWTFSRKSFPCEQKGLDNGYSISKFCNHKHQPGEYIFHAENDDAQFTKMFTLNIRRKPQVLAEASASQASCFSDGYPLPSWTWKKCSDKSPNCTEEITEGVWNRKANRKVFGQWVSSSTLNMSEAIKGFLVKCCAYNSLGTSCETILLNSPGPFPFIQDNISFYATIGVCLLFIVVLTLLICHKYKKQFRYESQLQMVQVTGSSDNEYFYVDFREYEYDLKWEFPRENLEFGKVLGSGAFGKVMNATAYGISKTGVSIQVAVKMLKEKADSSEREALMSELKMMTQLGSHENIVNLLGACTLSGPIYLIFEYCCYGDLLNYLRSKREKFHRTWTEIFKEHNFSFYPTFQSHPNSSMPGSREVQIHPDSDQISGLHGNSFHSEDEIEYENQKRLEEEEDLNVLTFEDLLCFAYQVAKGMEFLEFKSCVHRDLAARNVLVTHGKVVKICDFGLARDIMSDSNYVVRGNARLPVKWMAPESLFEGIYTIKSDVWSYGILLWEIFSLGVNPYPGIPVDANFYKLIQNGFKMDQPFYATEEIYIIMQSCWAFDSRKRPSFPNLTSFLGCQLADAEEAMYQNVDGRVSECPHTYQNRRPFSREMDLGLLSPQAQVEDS
Summary of the method: (§2)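 Single-concentration screen on the Ambit KINOMEscan platform, run against a panel of 250–400 kinases. Per-kinase inhibition was also summarized as S(90), the fraction of kinases inhibited by more than 90%.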

[7] = target: Tyrosine-protein kinase JAK1 (Homo sapiens) (UniProt P23458); test: Inhibition of JAK1 JH2 pseudokinase domain at 1 uM; summary of the method: as §2
Chain of Tyrosine-protein kinase JAK1 (Homo sapiens) (P23458 whole entry, the tested form may be a part): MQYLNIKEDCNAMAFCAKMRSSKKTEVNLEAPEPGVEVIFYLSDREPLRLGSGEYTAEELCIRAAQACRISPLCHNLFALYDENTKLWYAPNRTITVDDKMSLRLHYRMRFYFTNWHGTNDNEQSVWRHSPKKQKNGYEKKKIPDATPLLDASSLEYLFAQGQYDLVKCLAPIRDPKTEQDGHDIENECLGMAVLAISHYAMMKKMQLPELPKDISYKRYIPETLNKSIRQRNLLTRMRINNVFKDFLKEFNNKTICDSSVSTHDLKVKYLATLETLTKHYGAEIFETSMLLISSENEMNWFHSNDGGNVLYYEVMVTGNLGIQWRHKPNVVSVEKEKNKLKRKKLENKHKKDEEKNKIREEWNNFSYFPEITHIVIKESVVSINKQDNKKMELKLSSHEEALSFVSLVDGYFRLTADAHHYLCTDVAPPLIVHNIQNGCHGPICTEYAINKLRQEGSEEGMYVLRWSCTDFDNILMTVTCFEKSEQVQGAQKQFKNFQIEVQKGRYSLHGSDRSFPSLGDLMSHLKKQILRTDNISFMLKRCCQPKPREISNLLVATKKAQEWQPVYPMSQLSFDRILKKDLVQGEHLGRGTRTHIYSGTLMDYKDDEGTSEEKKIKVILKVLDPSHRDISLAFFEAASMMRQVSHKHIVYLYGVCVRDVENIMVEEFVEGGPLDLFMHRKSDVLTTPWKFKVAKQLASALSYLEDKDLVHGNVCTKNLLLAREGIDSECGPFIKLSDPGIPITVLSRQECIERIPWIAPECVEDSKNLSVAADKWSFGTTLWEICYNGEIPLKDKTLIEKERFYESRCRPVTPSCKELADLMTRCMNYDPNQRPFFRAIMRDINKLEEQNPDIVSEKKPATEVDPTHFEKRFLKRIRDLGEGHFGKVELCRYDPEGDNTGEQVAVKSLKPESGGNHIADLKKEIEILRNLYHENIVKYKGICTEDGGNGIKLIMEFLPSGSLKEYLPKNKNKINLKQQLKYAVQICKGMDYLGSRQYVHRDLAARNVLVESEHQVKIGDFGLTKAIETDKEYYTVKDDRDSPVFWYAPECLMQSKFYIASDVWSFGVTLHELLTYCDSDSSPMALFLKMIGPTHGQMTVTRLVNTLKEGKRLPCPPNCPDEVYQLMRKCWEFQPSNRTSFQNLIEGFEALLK

[8] = tested on: Mast/stem cell growth factor receptor Kit (Homo sapiens), P10721 [V559D,V654A]; test: Inhibition of KIT V559D,V654A mutant at 1 uM; summary of the method: as §2
Chain of Mast/stem cell growth factor receptor Kit (Homo sapiens), P10721 [V559D,V654A] (P10721 whole entry V559D/V654A, canonical isoform): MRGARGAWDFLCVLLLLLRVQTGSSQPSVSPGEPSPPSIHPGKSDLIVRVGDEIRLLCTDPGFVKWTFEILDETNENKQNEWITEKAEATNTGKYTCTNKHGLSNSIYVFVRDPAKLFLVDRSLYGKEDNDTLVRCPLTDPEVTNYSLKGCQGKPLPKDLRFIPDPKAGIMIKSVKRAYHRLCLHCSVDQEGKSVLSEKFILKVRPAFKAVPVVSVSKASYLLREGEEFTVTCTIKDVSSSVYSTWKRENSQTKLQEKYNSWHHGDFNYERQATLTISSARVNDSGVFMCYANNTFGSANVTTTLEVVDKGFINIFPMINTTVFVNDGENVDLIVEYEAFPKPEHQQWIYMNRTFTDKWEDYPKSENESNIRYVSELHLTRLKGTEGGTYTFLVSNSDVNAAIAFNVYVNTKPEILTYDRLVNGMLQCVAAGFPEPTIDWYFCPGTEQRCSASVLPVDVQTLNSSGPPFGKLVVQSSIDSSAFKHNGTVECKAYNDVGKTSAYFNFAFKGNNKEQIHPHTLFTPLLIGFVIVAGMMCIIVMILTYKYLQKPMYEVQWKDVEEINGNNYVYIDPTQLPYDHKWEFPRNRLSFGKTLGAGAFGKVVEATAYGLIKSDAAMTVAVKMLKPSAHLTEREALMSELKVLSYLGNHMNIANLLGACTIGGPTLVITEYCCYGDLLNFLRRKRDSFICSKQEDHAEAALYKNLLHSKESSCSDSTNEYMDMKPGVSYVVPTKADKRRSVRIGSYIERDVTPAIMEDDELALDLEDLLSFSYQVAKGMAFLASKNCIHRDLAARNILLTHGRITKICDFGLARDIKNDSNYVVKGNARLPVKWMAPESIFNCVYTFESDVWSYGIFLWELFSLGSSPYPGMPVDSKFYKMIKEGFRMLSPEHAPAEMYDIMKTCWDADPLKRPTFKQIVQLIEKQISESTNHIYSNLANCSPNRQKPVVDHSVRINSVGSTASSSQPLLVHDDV

[9] = tested on: Phosphatidylinositol 4,5-bisphosphate 3-kinase catalytic subunit alpha isoform (Homo sapiens), P42336 [M1043I]; test: Inhibition of PIK3CA M1043I mutant at 1 uM
[10] = tested on: Fibroblast growth factor receptor 3 (Homo sapiens), P22607 [G697C]; test: Inhibition of FGFR3 G697C mutant at 1 uM; summary of the method: as §1

**Q.** `CN1CCN(c2ccc(-c3cnc4c(c3)N(Cc3cc(F)ccc3F)CCN4)cn2)CC1` was tested. Which inhibition [1] did it give?
**A.** < 50%

**Q.** And the inhibition [2]?
**A.** < 50%

**Q.** What about the inhibition [3] of the same compound?
**A.** < 50%

**Q.** What about the inhibition [4] of the same compound?
**A.** < 50%

**Q.** What about the inhibition [5] of the same compound?
**A.** < 50%

**Q.** What about the inhibition [6] of the same compound?
**A.** 64%

**Q.** What about the inhibition [7] of the same compound?
**A.** < 50%

**Q.** And the inhibition [8]?
**A.** < 50%

**Q.** And the inhibition [9]?
**A.** < 50%

**Q.** What about the inhibition [10] of the same compound?
**A.** < 50%

**Q.** Which inhibition [1] does the source give for `CC(=O)N1CCN(c2cc(-c3cnc4c(c3)N(Cc3cc(Cl)ccc3C(F)(F)F)CCN4)ccn2)CC1` here?
**A.** < 50%

**Q.** And the inhibition [2]?
**A.** < 50%

**Q.** And the inhibition [3]?
**A.** < 50%

**Q.** What about the inhibition [4] of the same compound?
**A.** < 50%

**Q.** What about the inhibition [5] of the same compound?
**A.** < 50%

**Q.** What about the inhibition [6] of the same compound?
**A.** 83%

**Q.** And the inhibition [7]?
**A.** < 50%

**Q.** And the inhibition [8]?
**A.** < 50%

**Q.** And the inhibition [9]?
**A.** < 50%

**Q.** And the inhibition [10]?
**A.** < 50%

**Q.** For `CN1CCN(c2ccc(-c3cnc4c(c3)N(Cc3c(F)ccc(F)c3Cl)CCN4)cn2)CC1`, which inhibition [1] is on record?
**A.** < 50%

**Q.** And the inhibition [2]?
**A.** < 50%

**Q.** And the inhibition [3]?
**A.** < 50%

**Q.** And the inhibition [4]?
**A.** < 50%

**Q.** And the inhibition [5]?
**A.** < 50%

**Q.** What about the inhibition [6] of the same compound?
**A.** < 50%

**Q.** What about the inhibition [7] of the same compound?
**A.** < 50%

**Q.** And the inhibition [8]?
**A.** < 50%

**Q.** What about the inhibition [9] of the same compound?
**A.** < 50%

**Q.** What about the inhibition [10] of the same compound?
**A.** < 50%

**Q.** With `FC(F)(F)c1ccc(Cl)cc1CN1CCNc2ncc(-c3ccnc(N4CCNCC4)c3)cc21` as the compound, how does the inhibition [1] read?
**A.** < 50%

**Q.** And the inhibition [2]?
**A.** < 50%

**Q.** And the inhibition [3]?
**A.** < 50%

**Q.** What about the inhibition [4] of the same compound?
**A.** < 50%

**Q.** What about the inhibition [5] of the same compound?
**A.** < 50%

**Q.** What about the inhibition [6] of the same compound?
**A.** 95%

**Q.** And the inhibition [7]?
**A.** < 50%

**Q.** What about the inhibition [8] of the same compound?
**A.** < 50%

**Q.** What about the inhibition [9] of the same compound?
**A.** < 50%

**Q.** And the inhibition [10]?
**A.** < 50%

**Q.** What does the source list for `CN1CCN(c2ccc(-c3cnc4c(c3)N(Cc3cc(Cl)ccc3Cl)CCN4)cn2)CC1`?
**A.** inhibition [1]: < 50%; inhibition [2]: < 50%; inhibition [3]: < 50%; inhibition [4]: < 50%; inhibition [5]: < 50%; inhibition [6]: 90%; inhibition [7]: < 50%; inhibition [8]: < 50%; inhibition [9]: < 50%; inhibition [10]: < 50%

**Q.** With `O=C(c1ccc(-c2cnc3c(c2)N(Cc2cc(Cl)ccc2C(F)(F)F)CCN3)cc1)N1CCC(N2CCCC2)CC1` as the compound, how does the inhibition [1] read?
**A.** < 50%

**Q.** What about the inhibition [2] of the same compound?
**A.** < 50%

**Q.** What about the inhibition [3] of the same compound?
**A.** < 50%

**Q.** What about the inhibition [4] of the same compound?
**A.** < 50%

**Q.** And the inhibition [6]?
**A.** 99.3%

**Q.** What about the inhibition [7] of the same compound?
**A.** < 50%

**Q.** What about the inhibition [8] of the same compound?
**A.** < 50%

**Q.** What about the inhibition [10] of the same compound?
**A.** < 50%

**Q.** For `O=C(O)c1ccc(-c2cnc3c(c2)N(Cc2cc(Cl)ccc2C(F)(F)F)CCN3)cc1`, which inhibition [1] is on record?
**A.** < 50%

**Q.** And the inhibition [2]?
**A.** < 50%

**Q.** And the inhibition [3]?
**A.** < 50%

**Q.** What about the inhibition [4] of the same compound?
**A.** < 50%

**Q.** What about the inhibition [6] of the same compound?
**A.** < 50%

**Q.** And the inhibition [7]?
**A.** < 50%

**Q.** And the inhibition [8]?
**A.** < 50%

**Q.** What about the inhibition [10] of the same compound?
**A.** < 50%

**Q.** Which results are given for `CN1CCN(c2ccc(-c3cnc4c(c3)N(Cc3cc(Cl)ccc3C(F)(F)F)CCN4)cn2)CC1`?
**A.** inhibition [1]: < 50%; inhibition [2]: < 50%; inhibition [3]: < 50%; inhibition [4]: < 50%; inhibition [5]: < 50%; inhibition [6]: 88%; inhibition [7]: < 50%; inhibition [8]: < 50%; inhibition [9]: < 50%; inhibition [10]: < 50%

**Q.** With `O=C(c1ccc(-c2cnc3c(c2)N(Cc2cc(Cl)ccc2C(F)(F)F)CCN3)cc1)N1CCCCC1` as the compound, how does the inhibition [1] read?
**A.** < 50%

**Q.** What about the inhibition [2] of the same compound?
**A.** < 50%

**Q.** What about the inhibition [3] of the same compound?
**A.** < 50%

**Q.** What about the inhibition [4] of the same compound?
**A.** < 50%

**Q.** And the inhibition [6]?
**A.** < 50%

**Q.** What about the inhibition [7] of the same compound?
**A.** < 50%

**Q.** What about the inhibition [8] of the same compound?
**A.** < 50%

**Q.** What about the inhibition [10] of the same compound?
**A.** < 50%

**Q.** Which inhibition [1] does the source give for `COC1CCN(C(=O)c2ccc(-c3cnc4c(c3)N(Cc3cc(Cl)ccc3C(F)(F)F)CCN4)cc2)CC1` here?
**A.** < 50%

**Q.** And the inhibition [2]?
**A.** < 50%

**Q.** And the inhibition [3]?
**A.** < 50%

**Q.** And the inhibition [4]?
**A.** < 50%

**Q.** And the inhibition [6]?
**A.** 80.7%

**Q.** What about the inhibition [7] of the same compound?
**A.** < 50%

**Q.** And the inhibition [8]?
**A.** < 50%

**Q.** What about the inhibition [10] of the same compound?
**A.** < 50%
